Active and inactive are the calls of the source. No cut-off for these calls is given here.
Legend:
[1] = target: T1, Lysine-specific demethylase 5A (Homo sapiens, UniProt P29375); test: Inhibition of KDM5A (unknown origin) at 1 uM relative to control
[2] = target: T2, Lysine-specific demethylase 6B (Homo sapiens, UniProt O15054); test: Inhibition of KDM6B (unknown origin)
[3] = target: T3, Lysine-specific demethylase 4C (Homo sapiens) (UniProt Q9H3R0); test: Inhibition of KDM4C (unknown origin) at 0.01 uM relative to control
T3 sequence (whole entry): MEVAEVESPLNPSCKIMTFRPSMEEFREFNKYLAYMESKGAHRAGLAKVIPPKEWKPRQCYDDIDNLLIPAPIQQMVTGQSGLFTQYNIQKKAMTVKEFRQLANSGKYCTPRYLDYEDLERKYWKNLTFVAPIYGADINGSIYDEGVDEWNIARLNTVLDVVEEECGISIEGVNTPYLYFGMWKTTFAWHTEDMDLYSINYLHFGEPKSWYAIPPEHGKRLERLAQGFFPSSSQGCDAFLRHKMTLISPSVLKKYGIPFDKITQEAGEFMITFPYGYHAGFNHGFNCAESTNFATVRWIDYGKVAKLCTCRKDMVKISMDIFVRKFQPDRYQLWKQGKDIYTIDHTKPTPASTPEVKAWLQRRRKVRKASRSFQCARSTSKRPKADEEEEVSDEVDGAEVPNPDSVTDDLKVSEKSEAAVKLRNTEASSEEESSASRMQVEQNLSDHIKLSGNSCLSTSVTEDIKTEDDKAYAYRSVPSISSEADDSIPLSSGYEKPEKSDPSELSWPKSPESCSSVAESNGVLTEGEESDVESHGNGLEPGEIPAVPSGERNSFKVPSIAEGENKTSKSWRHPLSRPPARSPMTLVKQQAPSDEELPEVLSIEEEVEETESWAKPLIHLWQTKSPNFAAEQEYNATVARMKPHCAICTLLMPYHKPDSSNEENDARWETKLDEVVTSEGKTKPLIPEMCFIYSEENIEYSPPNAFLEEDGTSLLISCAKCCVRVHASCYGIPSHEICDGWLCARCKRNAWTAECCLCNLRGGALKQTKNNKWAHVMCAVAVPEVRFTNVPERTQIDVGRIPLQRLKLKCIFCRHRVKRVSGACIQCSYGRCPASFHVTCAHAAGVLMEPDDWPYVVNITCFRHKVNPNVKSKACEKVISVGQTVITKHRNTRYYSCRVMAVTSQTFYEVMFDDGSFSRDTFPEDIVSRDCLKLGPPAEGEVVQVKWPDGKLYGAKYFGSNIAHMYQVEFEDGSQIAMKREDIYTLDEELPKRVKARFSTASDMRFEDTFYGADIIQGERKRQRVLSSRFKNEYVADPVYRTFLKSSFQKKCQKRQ

[4] = target: T4, Lysine-specific demethylase 5B (Homo sapiens, UniProt Q9UGL1); test: Inhibition of KDM5B in human MKN-45 cells assessed as increase in H3K4me1 accumulation at 0.5 to 20 uM measured after 5 days by Western blot analysis; format: cell-based; conditions: dose 0.5-20 µM, time 5.0 day
T4 sequence (Q9UGL1 whole entry): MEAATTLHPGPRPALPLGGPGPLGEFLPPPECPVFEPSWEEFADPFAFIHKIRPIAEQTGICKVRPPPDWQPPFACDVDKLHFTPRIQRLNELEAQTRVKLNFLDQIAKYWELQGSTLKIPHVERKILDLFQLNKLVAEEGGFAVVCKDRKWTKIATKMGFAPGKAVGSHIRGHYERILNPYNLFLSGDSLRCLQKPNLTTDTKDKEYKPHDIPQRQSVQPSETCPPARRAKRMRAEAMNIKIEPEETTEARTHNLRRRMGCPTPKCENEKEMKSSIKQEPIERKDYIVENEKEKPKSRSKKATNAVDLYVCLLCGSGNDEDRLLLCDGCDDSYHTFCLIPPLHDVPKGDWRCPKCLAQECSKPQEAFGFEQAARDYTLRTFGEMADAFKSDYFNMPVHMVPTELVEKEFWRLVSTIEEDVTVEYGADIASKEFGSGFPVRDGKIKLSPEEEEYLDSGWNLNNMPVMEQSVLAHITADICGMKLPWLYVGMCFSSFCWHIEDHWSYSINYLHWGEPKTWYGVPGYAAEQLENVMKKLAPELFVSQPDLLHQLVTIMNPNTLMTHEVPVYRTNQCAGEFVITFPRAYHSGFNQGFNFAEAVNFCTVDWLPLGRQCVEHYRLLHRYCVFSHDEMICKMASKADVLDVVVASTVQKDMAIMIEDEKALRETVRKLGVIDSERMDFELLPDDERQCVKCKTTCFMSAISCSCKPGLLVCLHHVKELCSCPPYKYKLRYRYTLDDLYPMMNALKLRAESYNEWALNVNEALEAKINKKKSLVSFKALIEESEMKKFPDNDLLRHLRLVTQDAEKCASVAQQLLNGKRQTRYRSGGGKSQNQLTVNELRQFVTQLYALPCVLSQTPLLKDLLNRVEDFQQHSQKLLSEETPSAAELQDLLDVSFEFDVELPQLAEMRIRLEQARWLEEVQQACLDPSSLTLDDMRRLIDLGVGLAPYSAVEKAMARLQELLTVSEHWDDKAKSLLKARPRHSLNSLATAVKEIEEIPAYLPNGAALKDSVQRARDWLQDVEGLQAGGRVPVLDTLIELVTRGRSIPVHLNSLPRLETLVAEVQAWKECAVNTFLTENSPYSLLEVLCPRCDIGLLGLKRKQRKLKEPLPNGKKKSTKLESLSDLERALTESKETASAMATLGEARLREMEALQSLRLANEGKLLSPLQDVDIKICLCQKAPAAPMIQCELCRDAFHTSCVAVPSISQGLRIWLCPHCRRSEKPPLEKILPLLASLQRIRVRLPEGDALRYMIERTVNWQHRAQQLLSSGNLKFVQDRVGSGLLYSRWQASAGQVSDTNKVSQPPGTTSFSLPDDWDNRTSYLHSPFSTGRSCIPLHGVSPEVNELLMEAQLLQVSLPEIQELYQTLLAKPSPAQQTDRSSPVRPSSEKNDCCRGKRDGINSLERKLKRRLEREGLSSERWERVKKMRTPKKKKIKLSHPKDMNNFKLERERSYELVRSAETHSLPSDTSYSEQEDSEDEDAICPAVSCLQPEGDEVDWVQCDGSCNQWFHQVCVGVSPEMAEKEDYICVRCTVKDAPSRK
Procedure, shortened: (§1)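 MKN45 cells were treated for 5 days and lysed in RIPA buffer. About 30 µg protein was run on 10% SDS-PAGE and transferred to 0.2 µm nitrocellulose, then blocked with 5% milk in PBS for 2 h. Blots were probed for histone methylation marks with histone 3 as loading control and detected by ECL.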

[5] = target: T2, Lysine-specific demethylase 6B; test: Inhibition of KDM6B (unknown origin) at 0.25 uM relative to control
[6] = target: T4, Lysine-specific demethylase 5B; test: Inhibition of KDM5B in human MKN-45 cells assessed as increase in H3K4me2 accumulation measured after 5 days by Hoechst 33342 staining based immunofluorescence assay; format: cell-based; conditions: time 5.0 day
Procedure, shortened: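 MKN45 cells were seeded and left 24 h, then treated for 5 days. Cells were fixed in 4% paraformaldehyde, permeabilised with 0.1% Triton X-100 for 20 min and blocked with 5% BSA for 1 h. H3K4me2 or H3K4me3 primary antibody was applied at 4°C overnight, followed by Alexa Fluor 488 secondary and Hoechst 33342 (5 µg/mL) nuclear stain. Signal was quantified by high content imaging; three independent experiments.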

[7] = target: T5, Lysine-specific demethylase 5C (Homo sapiens, UniProt P41229); test: Inhibition of KDM5C (unknown origin) at 1 uM relative to control
[8] = target: T6, Lysine-specific demethylase 4A (Homo sapiens) (UniProt O75164); test: Inhibition of KDM4A (unknown origin) at 1 uM relative to control
T6 sequence (whole entry): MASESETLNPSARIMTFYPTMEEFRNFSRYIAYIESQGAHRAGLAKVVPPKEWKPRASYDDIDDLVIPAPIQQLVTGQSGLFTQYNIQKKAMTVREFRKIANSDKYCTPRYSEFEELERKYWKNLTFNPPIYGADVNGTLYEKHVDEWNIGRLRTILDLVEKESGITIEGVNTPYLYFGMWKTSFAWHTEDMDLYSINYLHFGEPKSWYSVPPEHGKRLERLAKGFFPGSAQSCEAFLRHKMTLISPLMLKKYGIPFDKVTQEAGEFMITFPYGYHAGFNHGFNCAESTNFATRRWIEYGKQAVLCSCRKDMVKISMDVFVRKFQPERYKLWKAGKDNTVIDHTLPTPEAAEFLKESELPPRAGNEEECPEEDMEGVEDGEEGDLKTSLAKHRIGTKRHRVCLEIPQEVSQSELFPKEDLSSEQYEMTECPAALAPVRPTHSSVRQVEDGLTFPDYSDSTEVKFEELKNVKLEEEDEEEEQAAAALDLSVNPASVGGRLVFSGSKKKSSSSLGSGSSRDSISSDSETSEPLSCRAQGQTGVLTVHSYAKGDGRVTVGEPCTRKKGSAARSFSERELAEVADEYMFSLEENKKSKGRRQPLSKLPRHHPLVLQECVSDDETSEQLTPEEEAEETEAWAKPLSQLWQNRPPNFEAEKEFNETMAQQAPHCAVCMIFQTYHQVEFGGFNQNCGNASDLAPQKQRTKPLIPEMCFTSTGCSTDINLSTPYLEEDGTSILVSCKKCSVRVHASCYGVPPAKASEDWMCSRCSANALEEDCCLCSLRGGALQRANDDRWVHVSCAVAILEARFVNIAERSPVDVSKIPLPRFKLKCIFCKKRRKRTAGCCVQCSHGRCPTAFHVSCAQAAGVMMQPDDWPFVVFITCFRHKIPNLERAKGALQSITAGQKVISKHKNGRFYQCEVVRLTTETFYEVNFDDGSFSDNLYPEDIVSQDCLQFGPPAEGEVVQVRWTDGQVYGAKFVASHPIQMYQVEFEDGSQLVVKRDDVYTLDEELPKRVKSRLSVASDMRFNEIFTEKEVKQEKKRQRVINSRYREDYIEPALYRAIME

[9] = target: T1, Lysine-specific demethylase 5A; test: Inhibition of KDM5A (unknown origin)
MKN-45 = test: Inhibition of KDM6 in human MKN-45 cells assessed as increase in H3K27me2 accumulation at 0.5 to 20 uM measured after 5 days by Western blot analysis; format: cell-based; conditions: dose 0.5-20 µM, time 5.0 day; procedure, shortened: as §1
[10] = target: T5, Lysine-specific demethylase 5C; test: Inhibition of KDM5C (unknown origin) at 0.01 uM relative to control

T2 sequence (O15054 whole entry): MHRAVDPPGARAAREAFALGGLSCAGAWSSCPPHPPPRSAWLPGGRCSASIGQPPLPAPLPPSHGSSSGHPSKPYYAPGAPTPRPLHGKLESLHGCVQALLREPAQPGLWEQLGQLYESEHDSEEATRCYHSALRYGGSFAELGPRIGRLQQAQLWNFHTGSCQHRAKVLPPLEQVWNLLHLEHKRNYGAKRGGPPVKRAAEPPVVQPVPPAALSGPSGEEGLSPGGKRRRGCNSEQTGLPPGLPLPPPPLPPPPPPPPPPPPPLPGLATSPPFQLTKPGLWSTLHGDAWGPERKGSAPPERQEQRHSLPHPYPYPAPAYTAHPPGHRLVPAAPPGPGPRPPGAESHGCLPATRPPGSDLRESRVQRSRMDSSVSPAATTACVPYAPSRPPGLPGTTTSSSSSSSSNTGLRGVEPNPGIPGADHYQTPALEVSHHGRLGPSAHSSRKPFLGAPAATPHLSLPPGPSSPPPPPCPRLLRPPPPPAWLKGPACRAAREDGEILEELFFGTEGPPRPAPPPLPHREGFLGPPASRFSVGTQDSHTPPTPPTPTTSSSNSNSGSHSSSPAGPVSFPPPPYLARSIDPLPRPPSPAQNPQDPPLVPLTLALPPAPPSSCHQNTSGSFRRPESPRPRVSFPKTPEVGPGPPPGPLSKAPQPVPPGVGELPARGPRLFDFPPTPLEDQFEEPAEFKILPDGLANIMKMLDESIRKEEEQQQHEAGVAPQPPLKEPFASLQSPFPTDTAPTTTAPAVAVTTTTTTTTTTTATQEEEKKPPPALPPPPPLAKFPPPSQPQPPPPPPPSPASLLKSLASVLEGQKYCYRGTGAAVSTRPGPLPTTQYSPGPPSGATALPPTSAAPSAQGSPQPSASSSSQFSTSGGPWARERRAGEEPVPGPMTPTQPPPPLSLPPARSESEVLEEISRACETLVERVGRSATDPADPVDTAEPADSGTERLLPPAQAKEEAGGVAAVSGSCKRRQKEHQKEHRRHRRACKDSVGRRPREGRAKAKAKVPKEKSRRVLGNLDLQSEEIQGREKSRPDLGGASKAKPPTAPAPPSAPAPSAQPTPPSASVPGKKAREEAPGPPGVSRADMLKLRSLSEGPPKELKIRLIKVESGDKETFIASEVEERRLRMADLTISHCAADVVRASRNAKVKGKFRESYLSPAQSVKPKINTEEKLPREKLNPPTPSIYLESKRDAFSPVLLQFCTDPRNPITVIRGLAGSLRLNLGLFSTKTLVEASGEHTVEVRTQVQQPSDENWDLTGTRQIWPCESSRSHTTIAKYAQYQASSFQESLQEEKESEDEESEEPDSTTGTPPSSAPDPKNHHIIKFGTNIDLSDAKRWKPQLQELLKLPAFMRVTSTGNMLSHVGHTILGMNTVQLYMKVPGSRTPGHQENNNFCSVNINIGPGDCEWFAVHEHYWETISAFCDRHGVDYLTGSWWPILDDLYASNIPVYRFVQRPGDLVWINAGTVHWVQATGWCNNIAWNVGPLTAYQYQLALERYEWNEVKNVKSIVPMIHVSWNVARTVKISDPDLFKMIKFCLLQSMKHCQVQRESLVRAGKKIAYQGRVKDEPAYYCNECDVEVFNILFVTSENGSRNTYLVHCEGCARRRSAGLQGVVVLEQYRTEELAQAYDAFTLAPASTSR
T1 sequence (P29375 whole entry): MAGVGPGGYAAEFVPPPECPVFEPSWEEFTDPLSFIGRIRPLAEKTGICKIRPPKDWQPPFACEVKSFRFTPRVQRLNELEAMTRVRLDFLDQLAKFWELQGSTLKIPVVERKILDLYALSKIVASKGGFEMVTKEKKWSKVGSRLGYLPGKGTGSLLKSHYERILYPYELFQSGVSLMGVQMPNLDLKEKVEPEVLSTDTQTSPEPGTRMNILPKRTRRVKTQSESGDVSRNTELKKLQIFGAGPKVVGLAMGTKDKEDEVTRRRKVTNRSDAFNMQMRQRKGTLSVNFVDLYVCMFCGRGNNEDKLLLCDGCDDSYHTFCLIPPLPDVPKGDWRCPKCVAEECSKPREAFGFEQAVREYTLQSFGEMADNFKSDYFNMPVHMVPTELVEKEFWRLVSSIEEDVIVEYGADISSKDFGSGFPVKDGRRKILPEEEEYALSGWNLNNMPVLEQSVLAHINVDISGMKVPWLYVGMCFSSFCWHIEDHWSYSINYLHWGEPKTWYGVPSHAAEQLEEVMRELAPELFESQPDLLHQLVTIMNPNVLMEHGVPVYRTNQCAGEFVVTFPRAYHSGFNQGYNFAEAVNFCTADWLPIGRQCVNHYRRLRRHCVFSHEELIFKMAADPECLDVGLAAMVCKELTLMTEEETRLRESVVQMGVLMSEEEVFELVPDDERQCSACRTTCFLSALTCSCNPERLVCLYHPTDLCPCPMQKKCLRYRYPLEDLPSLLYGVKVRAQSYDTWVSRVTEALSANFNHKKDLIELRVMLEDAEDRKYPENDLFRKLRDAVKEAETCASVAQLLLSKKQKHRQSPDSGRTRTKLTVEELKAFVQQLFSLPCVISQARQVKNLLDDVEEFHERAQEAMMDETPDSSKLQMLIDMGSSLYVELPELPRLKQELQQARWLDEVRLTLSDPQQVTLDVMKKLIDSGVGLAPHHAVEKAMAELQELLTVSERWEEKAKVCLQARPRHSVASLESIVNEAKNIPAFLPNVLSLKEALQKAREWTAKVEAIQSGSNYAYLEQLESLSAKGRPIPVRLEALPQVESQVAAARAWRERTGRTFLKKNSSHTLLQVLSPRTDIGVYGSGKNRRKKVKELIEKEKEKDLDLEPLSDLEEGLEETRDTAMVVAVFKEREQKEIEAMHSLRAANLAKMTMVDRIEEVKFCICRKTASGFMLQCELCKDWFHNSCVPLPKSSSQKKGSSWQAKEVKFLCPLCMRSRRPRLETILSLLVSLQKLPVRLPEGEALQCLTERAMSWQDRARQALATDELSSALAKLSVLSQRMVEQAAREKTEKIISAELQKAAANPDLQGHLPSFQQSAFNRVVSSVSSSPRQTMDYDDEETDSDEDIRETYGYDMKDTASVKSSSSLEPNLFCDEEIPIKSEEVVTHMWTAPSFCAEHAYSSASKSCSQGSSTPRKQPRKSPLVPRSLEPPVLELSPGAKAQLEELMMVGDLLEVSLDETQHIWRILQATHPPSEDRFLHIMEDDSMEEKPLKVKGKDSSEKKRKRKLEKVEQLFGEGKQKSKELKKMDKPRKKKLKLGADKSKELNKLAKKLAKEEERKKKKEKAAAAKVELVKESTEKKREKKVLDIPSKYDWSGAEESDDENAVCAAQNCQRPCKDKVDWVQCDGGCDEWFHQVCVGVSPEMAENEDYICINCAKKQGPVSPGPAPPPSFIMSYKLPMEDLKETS

## COc1ccc(-n2cc(C(=O)NCC(C)(C)N3CCOCC3)c(-c3ccccc3)n2)cc1
[1]
  inhibition: 79.3%
[2]
  IC50: > 1000 nM
[3]
  inhibition: 3.52%
[4]
  inhibition: inactive
[5]
  inhibition: 12.4%
[6]
  inhibition: Dose-dependent effect
[7]
  inhibition: 80.2%
[8]
  inhibition: 56.2%
[9]
  IC50: 24.9 nM
MKN-45
  inhibition: inactive
[10]
  inhibition: 16.4%
